Source: ChEMBL document CHEMBL1154081, “Synthesis of uracil nucleotide analogs with a modified, acyclic ribose moiety as P2Y(2) receptor antagonists” (Bioorg Med Chem, 2009)

What was measured:
Type in all cases: functional, cell-based
P2Y purinoceptor 2 [1] = biological target: T1, P2Y purinoceptor 2 (Mus musculus, UniProt P35383); assay: Agonist activity at mouse P2Y2 receptor expressed in NG108-15 hybrid cells assessed as increase in intracellular calcium release by fluorescence assay
Summary of the method: (§1)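 NG108-15 cells (mouse neuroblastoma × rat glioma; endogenous P2Y2, no P2Y4) grown in DMEM with 10% FBS, penicillin/streptomycin and HAT. Cells loaded 1 h at 25 °C with shaking, with the Ca2+ fluorophore Oregon Green. Cells rinsed twice in Krebs–HEPES pH 7.4 and plated at 17,000 cells/well. Compound in buffer injected, then fluorescence read at 520 nm over 60 × 0.4 s. Quadruplicate points.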

P2Y purinoceptor 2 [2] = biological target: T1, P2Y purinoceptor 2; assay: (§2) Antagonist activity at mouse P2Y2 receptor expressed in NG108-15 hybrid cells assessed as inhibition of 1 uM UTP-induced intracellular calcium release preincubated 30 mins before UTP challenge by fluorescence assay
Summary of the method: (§3)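 Oregon Green-loaded NG108-15 cells in Krebs–HEPES pH 7.4, 17,000 cells/well, preincubated at 37 °C for at least 30 min with two concentrations of test compound. UTP agonist then injected, and the inhibition of the intracellular Ca2+ fluorescence rise was measured at 520 nm. Quadruplicate determinations.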

[3] = biological target: P2Y purinoceptor 2 (Mus musculus) (UniProt P35383); assay: Agonist activity at mouse P2Y2 receptor expressed in NG108-15 hybrid cells assessed as increase in intracellular calcium release at 100 uM by fluorescence assay relative to UTP; summary of the method: as §1
[4] = biological target: P2Y purinoceptor 2 (Mus musculus) (UniProt P35383); assay: as §2; summary of the method: as §3
P2Y purinoceptor 2 [5] = biological target: T1, P2Y purinoceptor 2; assay: Antagonist activity at mouse P2Y2 receptor expressed in NG108-15 hybrid cells assessed as inhibition of 3 uM UTP-induced intracellular calcium release preincubated 30 mins before UTP challenge by fluorescence assay; summary of the method: as §3

T1 sequence (P35383 whole entry): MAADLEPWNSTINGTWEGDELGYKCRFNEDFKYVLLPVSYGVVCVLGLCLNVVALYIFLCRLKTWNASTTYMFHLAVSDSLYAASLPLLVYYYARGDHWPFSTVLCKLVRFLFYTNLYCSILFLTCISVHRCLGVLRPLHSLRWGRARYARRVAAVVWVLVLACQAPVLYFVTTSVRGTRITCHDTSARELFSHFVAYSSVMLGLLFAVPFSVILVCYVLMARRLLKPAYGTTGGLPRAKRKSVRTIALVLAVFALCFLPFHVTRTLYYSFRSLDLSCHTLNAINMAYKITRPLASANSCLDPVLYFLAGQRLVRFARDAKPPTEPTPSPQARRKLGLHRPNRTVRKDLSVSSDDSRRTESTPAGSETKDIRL
P2Y purinoceptor 2 (Mus musculus), sequence (P35383 whole entry): as above

Row | IC50 (P2Y purinoceptor 2 [2]) [µM] | inhibition [4] [%] | also measured | SMILES
1 | 1.51 | – | EC50 (P2Y purinoceptor 2 [1]): 1.26 µM; Activity [3]: 40% | O=c1ccn([C@@H]2O[C@H](COP(=O)(O)OP(=O)(O)OP(=O)(O)O)[C@@H](O)[C@H]2O)c(=O)[nH]1 [URIDINE TRIPHOSPHATE]
2 | 500 | 52 | – | O=c1ccn(CCCP(=O)(O)OP(=O)(O)OP(=O)(O)O)c(=O)[nH]1
3 | > 500 | 16 | – | O=c1ccn(COCCOP(=O)(O)O)c(=O)[nH]1
4 | 92 | – | – | O=c1ccn(CCCCP(=O)(O)OP(=O)(O)OP(=O)(O)O)c(=O)[nH]1
5 | – | 60 | IC50 (P2Y purinoceptor 2 [2]; ng108-15): ≤ 500 µM | O=c1ccn(CCCCOP(=O)(O)O)c(=O)[nH]1
6 | 338 | – | – | O=c1ccn(COCCCOP(=O)(O)O)c(=O)[nH]1
7 | 264 | – | – | O=c1ccn(COCCCOP(=O)(O)OP(=O)(O)OP(=O)(O)O)c(=O)[nH]1
8 | 500 | 50 | – | O=c1ccn(CCCCCOP(=O)(O)OP(=O)(O)OP(=O)(O)O)c(=O)[nH]1
9 | – | 60 | IC50 (P2Y purinoceptor 2 [2]; ng108-15): ≤ 500 µM | O=c1ccn(CCOP(=O)(O)OP(=O)(O)OP(=O)(O)O)c(=O)[nH]1
10 | > 500 | 16 | – | O=c1ccn(COCCOP(=O)(O)OP(=O)(O)OP(=O)(O)O)c(=O)[nH]1
11 | 267 | – | – | O=c1ccn(CCCCCOP(=O)(O)O)c(=O)[nH]1
12 | > 500 | 22 | – | O=c1ccn(CCOP(=O)(O)O)c(=O)[nH]1
13 | 500 | 55 | – | O=c1ccn(CCCCCP(=O)(O)OP(=O)(O)O)c(=O)[nH]1
14 | – | – | IC50 (P2Y purinoceptor 2 [5]): 596 µM | O=c1ccn(CCCCOP(=O)(O)OP(=O)(O)OP(=O)(O)O)c(=O)[nH]1
15 | 166 | – | – | O=c1ccn(CCCCCP(=O)(O)OP(=O)(O)OP(=O)(O)O)c(=O)[nH]1
